Measurements reported in ChEMBL document CHEMBL4834419 (J Med Chem, 2021).
Activity calls are given as the source filed them. No cut-off for these calls is given here.

Assays:
[1] = biological target: T1, Retinoic acid receptor RXR-alpha (Homo sapiens, UniProt P19793); experiment: Agonist activity at human RXRalpha transfected in human HEK293T cells co-expressing pFR/pRL-Luc incubated for 14 to 16 hrs by hybrid reporter gene assay; format: cell-based
T1 sequence (P19793 whole entry): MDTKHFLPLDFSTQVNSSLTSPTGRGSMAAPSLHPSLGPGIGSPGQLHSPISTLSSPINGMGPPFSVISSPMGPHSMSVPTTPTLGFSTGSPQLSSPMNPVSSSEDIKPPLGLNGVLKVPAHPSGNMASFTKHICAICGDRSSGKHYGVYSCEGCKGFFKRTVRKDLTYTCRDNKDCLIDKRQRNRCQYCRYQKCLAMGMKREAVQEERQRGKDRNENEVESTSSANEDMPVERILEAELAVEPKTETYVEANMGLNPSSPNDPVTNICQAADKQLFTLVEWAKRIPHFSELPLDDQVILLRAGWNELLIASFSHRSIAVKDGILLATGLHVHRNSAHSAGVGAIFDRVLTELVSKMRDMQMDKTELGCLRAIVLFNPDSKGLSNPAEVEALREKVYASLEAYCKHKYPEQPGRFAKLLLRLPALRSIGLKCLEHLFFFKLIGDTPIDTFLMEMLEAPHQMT

[2] = biological target: T2, Retinoic acid receptor RXR-beta (Homo sapiens, UniProt P28702); experiment: Agonist activity at human RXRbeta transfected in human HEK293T cells co-expressing pFR/pRL-Luc incubated for 14 to 16 hrs by hybrid reporter gene assay; format: cell-based
T2 sequence (P28702 whole entry): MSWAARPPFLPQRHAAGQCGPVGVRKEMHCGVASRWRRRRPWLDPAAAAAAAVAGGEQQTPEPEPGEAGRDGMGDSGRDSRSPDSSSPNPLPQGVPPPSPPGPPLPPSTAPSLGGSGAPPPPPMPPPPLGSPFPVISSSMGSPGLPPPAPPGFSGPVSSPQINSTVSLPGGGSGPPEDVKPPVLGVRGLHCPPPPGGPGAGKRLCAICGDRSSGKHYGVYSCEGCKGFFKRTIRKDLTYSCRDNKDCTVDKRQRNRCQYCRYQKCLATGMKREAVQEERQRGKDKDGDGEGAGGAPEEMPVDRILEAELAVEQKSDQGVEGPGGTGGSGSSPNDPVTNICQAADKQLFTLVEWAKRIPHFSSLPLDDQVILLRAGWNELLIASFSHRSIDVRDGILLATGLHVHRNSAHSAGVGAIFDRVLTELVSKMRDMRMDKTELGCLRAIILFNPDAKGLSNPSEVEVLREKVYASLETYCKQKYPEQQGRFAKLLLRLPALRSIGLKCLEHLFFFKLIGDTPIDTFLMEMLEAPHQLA

[3] = biological target: T3, Retinoic acid receptor RXR-beta (Homo sapiens) (UniProt P28702); experiment: Agonist activity at human RXRbeta transfected in human HEK293T cells co-expressing pFR/pRL-Luc at 30 uM incubated for 14 to 16 hrs by hybrid reporter gene assay; format: cell-based; conditions: time 14-16 hrs
T3 sequence (whole entry): T2 sequence (P28702 whole entry)
In short: (§1)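 Gal4 hybrid reporter assay in HEK293T cells, seeded 24 h before transfection (Lipofectamine LTX, Opti-MEM) with pFR-Luc, pRL-SV40 and pFA-CMV plasmid carrying the hinge region and LBD of the human receptor. After 5 h, compound added in 0.1% DMSO, with 0.1% DMSO alone as untreated control. Dual-Glo luciferase read after 14−16 h; firefly/renilla normalized; duplicates, ≥2 independent experiments.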

[4] = biological target: T4, Retinoic acid receptor RXR-gamma (Homo sapiens) (UniProt P48443); experiment: Agonist activity at human RXRgamma transfected in human HEK293T cells co-expressing pFR/pRL-Luc at 30 uM incubated for 14 to 16 hrs by hybrid reporter gene assay; format: cell-based; conditions: time 14-16 hrs; in short: as §1
T4 sequence (whole entry): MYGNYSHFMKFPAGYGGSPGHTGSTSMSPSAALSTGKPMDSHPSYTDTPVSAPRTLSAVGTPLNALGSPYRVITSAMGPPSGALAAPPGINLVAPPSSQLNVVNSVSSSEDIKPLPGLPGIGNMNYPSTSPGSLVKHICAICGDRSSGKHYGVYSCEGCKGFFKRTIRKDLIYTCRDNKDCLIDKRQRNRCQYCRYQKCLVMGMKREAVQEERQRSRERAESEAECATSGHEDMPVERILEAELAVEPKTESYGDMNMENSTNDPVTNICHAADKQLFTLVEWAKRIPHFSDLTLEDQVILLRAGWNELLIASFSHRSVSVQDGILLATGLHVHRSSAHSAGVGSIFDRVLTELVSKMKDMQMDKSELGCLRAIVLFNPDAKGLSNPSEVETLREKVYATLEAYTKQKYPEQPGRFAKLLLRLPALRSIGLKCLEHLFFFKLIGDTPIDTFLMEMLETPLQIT

[5] = biological target: T5, Retinoic acid receptor RXR-alpha (Homo sapiens) (UniProt P19793); experiment: Agonist activity at human RXRalpha transfected in human HEK293T cells co-expressing pFR/pRL-Luc at 30 uM incubated for 14 to 16 hrs by hybrid reporter gene assay; format: cell-based; conditions: time 14-16 hrs; in short: as §1
T5 sequence (whole entry): T1 sequence (P19793 whole entry)

[6] = biological target: T6, Retinoic acid receptor RXR-gamma (Homo sapiens, UniProt P48443); experiment: Agonist activity at human RXRgamma transfected in human HEK293T cells co-expressing pFR/pRL-Luc incubated for 14 to 16 hrs by hybrid reporter gene assay; format: cell-based
T6 sequence (P48443 whole entry): T4 sequence (whole entry)

[7] = biological target: T4, Retinoic acid receptor RXR-gamma (Homo sapiens); experiment: Agonist activity at human RXRgamma transfected in human HEK293T cells co-expressing pFR/pRL-Luc at 50 uM incubated for 14 to 16 hrs by hybrid reporter gene assay; format: cell-based; conditions: time 14-16 hrs; in short: as §1
[8] = Metabolic stability in Sprague-Dawley rat liver microsomes assessed as compound degradation at 10 uM incubated for 60 min by HPLC analysis; format: ADME; conditions: 1 h
In short: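 Compound at 10 μM final in 0.1 M phosphate, pH 7.4, was preincubated 5 min at 37 °C with an NADPH-regenerating system. Sprague-Dawley rat liver microsomes were then added. Reactions were stopped with ice-cold methanol at 0, 15, 30 and 60 min and remaining compound quantified by HPLC against an external calibration. Controls: no NADPH, heat-inactivated microsomes. Three independent experiments.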

EC50 [1] [nM]	EC50 [2] [nM]	EC50 [6] [nM]	Structure (SMILES)	further results
1030	1500	–	O=C(O)CCc1nc(-c2cc(Cl)cc(Cl)c2)c(-c2cc(Cl)cc(Cl)c2)o1	–
–	–	–	O=C(O)CCc1nc(-c2ccccc2)co1	Activity [3]: inactive; Activity [4]: inactive; Activity [5]: inactive
–	130	500	CC(C)(C)c1cc(-c2oc(CCC(=O)O)nc2-c2ccccc2)cc(C(C)(C)C)c1	–
1600	1400	4000	COc1ccc(-n2nc(CCC(=O)O)cc2-c2cc(Cl)cc(Cl)c2)cc1	–
300	900	–	Cc1cc(C)cc(-c2oc(CCC(=O)O)nc2-c2ccccc2)c1	–
1300	2400	1400	O=C(O)CCc1nc(-c2ccc(Cl)cc2)c(-c2ccccc2)o1	–
–	4800	–	Cc1cccc(-c2nc(CCC(=O)O)oc2-c2ccccc2)c1	–
510	870	1500	O=C(O)CCc1nc(-c2ccccc2)c(-c2ccc(Cl)c(Cl)c2)o1	–
180	290	400	O=C(O)CCc1nc(-c2ccc(Cl)cc2)c(-c2cc(Cl)cc(Cl)c2)o1	–
480	500	1300	O=C(O)CCCc1nc(-c2ccccc2)c(-c2cc(Cl)cc(Cl)c2)o1	–
620	1300	4500	O=C(O)CCc1nc(-c2ccc(Cl)c(Cl)c2)c(-c2ccccc2)o1	–
1000	1600	> 10000	Cc1ccc(-c2oc(CCC(=O)O)nc2-c2ccccc2)cc1	–
17000	19100	–	O=C(O)CCc1nc(-c2ccccc2)c(-c2ccccc2Cl)o1	Activity [7]: inactive
–	14400	> 100000	Cc1ccc(-c2nc(CCC(=O)O)oc2-c2ccccc2)cc1	–
1900	2900	6700	O=C(O)CCc1nc(-c2cccc(Cl)c2)c(-c2ccccc2)o1	–
6500	39000	25000	Cc1ccccc1-c1nc(CCC(=O)O)oc1-c1ccccc1	–
1200	–	3200	O=C(O)CCc1nc(-c2ccccc2)c(-c2cccc(Cl)c2Cl)o1	–
–	–	19000	O=C(O)CCc1nc(-c2ccccc2)c(-c2ccc(Cl)cc2)o1	–
1300	1100	3000	O=C(O)CCCc1cc(-c2cc(Cl)cc(Cl)c2)n(-c2ccc(Cl)cc2)n1	–
–	–	–	O=C(O)Cc1nc(-c2ccccc2)c(-c2ccccc2)o1	Activity [3]: inactive; Activity [4]: inactive; Activity [5]: inactive
70	80	300	O=C(O)CCc1nc(-c2ccccc2)c(-c2cccc(C(F)(F)F)c2)o1	–
8400	12400	–	O=C(O)CCCCc1nc(-c2ccccc2)c(-c2ccccc2)o1	Activity [7]: inactive

EC50 [1] [nM]	EC50 [2] [nM]	EC50 [6] [nM]	Structure (SMILES)	further results
–	270	460	O=C(O)CCc1cc(-c2cc(C(F)(F)F)cc(C(F)(F)F)c2)n(-c2ccc(Cl)cc2)n1	–
–	3400	2800	O=C(O)CCc1nc(-c2cc(Cl)cc(Cl)c2)c(-c2ccccc2)o1	–
–	600	–	O=C(O)CCc1nc(-c2ccccc2)c(-c2cccc(Cl)c2)o1	–
7900	13500	43000	O=C(O)CCCc1nc(-c2ccccc2)c(-c2ccccc2)o1	–
7700	2000	6000	N#Cc1ccc(-n2nc(CCC(=O)O)cc2-c2cc(Cl)cc(Cl)c2)cc1	–
–	–	1600	O=C(O)CCc1cc(-c2cc(Cl)cc(Cl)c2)n(-c2ccccc2)n1	–
5800	1400	> 20000	O=C(O)CCc1nc(-c2ccccc2)c(-c2cc(Cl)ccc2Cl)o1	–
–	–	–	O=C(O)CCc1ncc(-c2ccccc2)o1	Activity [3]: inactive; Activity [4]: inactive; Activity [5]: inactive
> 50000	> 50000	> 50000	O=C(O)c1nc(-c2ccccc2)c(-c2ccccc2)o1	–
–	50	–	O=C(O)CCc1nc(-c2ccccc2)c(-c2cc(F)cc(F)c2)o1	–
1400	1800	> 10000	COc1cccc(-c2oc(CCC(=O)O)nc2-c2ccccc2)c1	–
500	900	3500	Cc1cccc(-c2oc(CCC(=O)O)nc2-c2ccccc2)c1	–
430	470	1640	O=C(O)CCc1cc(-c2cc(Cl)cc(Cl)c2)n(-c2ccc(F)cc2)n1	–
> 30000	> 30000	> 30000	Cn1ccc(-n2nc(CCC(=O)O)cc2-c2cc(Cl)cc(Cl)c2)n1	–
60	50	200	O=C(O)CCc1nc(-c2ccccc2)c(-c2cc(Cl)cc(Cl)c2)o1	Stabilty [8]: Stable
–	–	–	NC(=O)CCc1nc(-c2ccccc2)c(-c2ccccc2)o1	Activity [3]: inactive; Activity [4]: inactive; Activity [5]: inactive
3100	2000	3500	O=C(O)CCc1cc(-c2cc(Cl)cc(Cl)c2)n(-c2cccc(Cl)c2)n1	–
2500	1400	3000	Cc1ccc(-n2nc(CCC(=O)O)cc2-c2cc(Cl)cc(Cl)c2)cc1	–
16900	–	> 30000	Cc1ccccc1-c1oc(CCC(=O)O)nc1-c1ccccc1	–
–	25000	40100	O=C(O)CCc1nc(-c2ccccc2)c(-c2ccccc2)o1 [OXAPROZIN]	–
36000	48000	–	O=C(O)CCc1nc(-c2ccccc2Cl)c(-c2ccccc2)o1	Activity [7]: inactive
